Bioassay records deposited in PubChem BioAssay by several laboratories.
Rows were chosen to be rich in hits. Some 5.1% of all compounds tested hit in one or more screens of this group.
STAT1 act = STAT1 signaling activators, primary screen, cell-based, HTS, luciferase reporter; NIH 3T3 STAT1-luciferase reporter, IFN-gamma, luminescence; 100% = IFN-gamma alone, no compound; activation (% of control), % at 5.5 µM; 200,000 tested, 2.6% active;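 active = activation above the screen-wide mean activation plus 3 SD, cut at about 130% in these data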;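 note: raw ratio to IFN-gamma control signal so 100% means no change and 0% no light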
STAT3 activator = IL-6 driven STAT3 reporter potentiators, primary screen, U3A cells, luciferase, luminescence, MLSCN library | IL-6 STAT3-luciferase reporter; 100% = signal with IL-6 EC80 alone | activation (% of control), % at 5.6 µM | 190,000 tested, 0.91% active | AID 871, 2007;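 active = activation above the screen-wide mean of compound activation plus 3 SD, cut at about 130% in these data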;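 note: 0% = background luminescence of wells with medium and substrate only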
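Material: STAT1-lacking human U3A cells, STAT3 luciferase reporter | Benchmarks: IL-6-only wells as 100% reference | Probe or stimulus: IL-6 (33 ng/mL) | Timing: Compound 1 h, then IL-6 6 h at 37 °C | Detection: Luminescence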
NF-kB expr up = activators of NF-kB expression in neurons, primary screen, cell-based, HTS. fold change at 12.5 µM. 190,000 tested, 1.6% active. human neuronal cells, NF-kB reporter expression; stronger effect = higher value; in the data active = fold change above about 3.3
STAT3 inh = IL-6 driven STAT3 reporter inhibitors, primary screen, U3A cells, luciferase, luminescence, MLSCN library. inhibition, % at 5.5 µM. 190,000 tested, 0.89% active. AID 862, 2007. IL-6 STAT3-luciferase reporter; host cell line lacks STAT1;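 active = inhibition above the mean inhibition across all screened compounds plus 3 SD, cut at about 44% in these data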;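 note: 0% = DMSO only wells and 100% = 100 µM nifuroxazide control wells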
APP 5'UTR act = activators of APP 5'UTR luciferase reporter, primary screen, SH-SY5Y cells; 190,000 tested, 1% active; SH-SY5Y APP 5'UTR luciferase reporter, luminescence; zero percent = DMSO vehicle wells; activation, % at 2 µM;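 active = activation above a set limit, based on mean plus 3 SD of controls, cut at about 140% in these data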
STAT1 inh-1 = STAT1 signaling inhibitors, primary screen, cell-based, HTS, luciferase reporter. AID 920, 2007. inhibition, % at 5.5 µM. NIH 3T3 STAT1-luciferase reporter, IFN-gamma, luminescence. 200,000 tested, 0.35% active;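 active = inhibition above a set limit, the mean inhibition across all tested compounds plus 3 SD, cut at about 34% in these data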;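 note: 0% = IFN-gamma with DMSO and 100% = IFN-gamma with 300 µM nifuroxazide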
STAT1 inh-2 = STAT1 signaling inhibitors, confirmation, cell-based, HTS, luciferase reporter | inhibition, % at 5.5 µM | NIH 3T3 STAT1-luciferase reporter, IFN-gamma, luminescence | shares compounds with STAT1 inh-1 | 200 tested, 55% active;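 active = triplicate mean inhibition exceeding the hit cutoff computed for the primary STAT1 screen, cut at about 35% in these data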;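 note: 0% = DMSO with IFN-gamma and 100% = 300 µM nifuroxazide with IFN-gamma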
NFkB inh STAT1ct = NF-kB reporter inhibitors, TNF-alpha stimulated, counter-screen for STAT1 inhibitor project, cell-based, HEK293T, luciferase luminescence; shares compounds with STAT1 inh-1; TNF-alpha induced; inhibition, % at 5.7 µM; 200 tested, 30% active; AID 1303, 2008;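 active = inhibition above the mean of solvent-only control wells plus 3 SD of those wells, cut at about 15% in these data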;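 note: 0% = DMSO with TNF-alpha and 100% = MG-132 control with TNF-alpha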
STAT3 inh STAT1c = STAT3 reporter inhibition by STAT1 hits, counter-screen for STAT1 inhibitor project, U3A cells, luciferase, luminescence, triplicate. shares compounds with STAT1 inh-1. IL-6 STAT3 luciferase reporter; cells lacking STAT1. inhibition, % at 5.7 µM. 200 tested, 20% active. AID 1310, 2008;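 active = inhibition above the mean of solvent-only control wells plus 3 SD, set per campaign, cut at about 25% in these data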;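 note: 0% = IL-6 plus DMSO and 100% = IL-6 plus nifuroxazide control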
* = called active by the depositor; · = no result shown.

SMILES	STAT1 act	STAT3 activator	NF-kB expr up	STAT3 inh	APP 5'UTR act	STAT1 inh-1	STAT1 inh-2	NFkB inh STAT1ct	STAT3 inh STAT1c
COc1cc(-c2nc(-c3ccccn3)no2)cc(OC)c1OC	115.9	95.7	1.67	11.3	119.4	-18.3	·	·	·
COc1ccc(/C=C/CN2CCCC(CCC(=O)NCc3ccc(F)c(F)c3)C2)cc1 (stereo not given)	106.5	104.7	0.93	-3.1	-26.5	-9.0	·	·	·
Cc1ccc(NC(=O)c2cc(C)n(-c3cccc(C)c3)c2C)cc1	42.6	89.0	1.68	15.7	62.8	65.4*	4.8	0.4	-14.1
Cc1oc2c(c1C(=O)NCc1cccnc1)C(=O)c1ccccc1C2=O	17.9	·	0.15	·	-95.2	89.5*	97.7*	73.9*	65.3*
Cc1cccc(C(=O)OC(C)CN2CCOCC2)c1 (stereo not given)	111.6	103.9	1.53	4.1	-13.7	-12.1	·	·	·
CC(/C=N/NC(=O)CSc1ccccn1)=C\c1ccc(C(C)C)cc1	123.8	114.4	1.46	-12.4	37.1	-27.0	·	·	·
O=C(O)c1cccc(N/N=C/c2cccnc2)c1	62.9	71.8	2.44	37.7	87.0	39.6*	5.9	30.7*	-8.9
COC(=O)Nc1nc2ccc(Br)cc2s1	112.7	91.2	1.45	15.3	48.1	-13.9	·	·	·
CCOC(=O)C(=CNc1cc(C)ccc1C)C(=O)OCC	66.7	80.1	0.73	28.2	-8.2	37.0*	33.5	-1.4	-18.4
COc1ccc(C(=O)CSc2nnc(CNC(=O)c3ccco3)n2C)cc1	105.6	96.3	1.05	9.2	19.0	-9.2	·	·	·
COc1ccccc1-c1cc(C(F)(F)F)nc(S(=O)(=O)CCCC(=O)N2CCOCC2)n1	61.1	98.3	1.45	6.3	4.4	42.6*	44.4*	0.6	6.6
C/C(=N\NC(=O)c1ccc(N/N=C(\C)c2ccncc2)cc1)c1ccncc1	107.5	89.2	1.08	18.9	-7.4	-9.6	·	·	·
CC(C)COc1ccc(C/C(N)=N/n2cnnc2)cc1	67.2	79.9	0.87	25.4	18.3	35.3*	32.3	10.6	39.1*
COc1ccc(C(C#N)N2N=C(c3ccccc3)CC2c2ccccc2)cc1OC (stereo not given)	112.3	91.7	1.81	12.3	54.9	-13.7	·	·	·
O=C(Nc1nc2ccc([N+](=O)[O-])cc2s1)c1ccco1	114.7	86.5	2.43	20.9	75.8	-15.8	·	·	·
CSc1nnc(C)c(=O)n1COC(=O)c1ccc(S(=O)(=O)N2CCOCC2)cc1	102.2	98.6	1.37	-3.4	-2.3	-2.4	·	·	·
Oc1cccc(/C=N/Nc2cccc3cccnc23)c1	53.3	89.0	8.92*	15.2	227.3*	49.2*	31.6	-11.7	-61.0
COc1ccc(-c2cc(C(F)(F)F)nc(S(=O)(=O)CCCC(=O)Nc3cccc(O)c3)n2)cc1OC	64.3	102.3	1.72	8.9	11.9	38.3*	38.6*	-7.3	-44.5
O=C(CSc1nc2ccccc2c(=O)n1Cc1ccco1)N1CCCC1	65.8	98.3	0.77	4.3	17.4	36.8*	19.1	9.9	9.6
Cc1cc(=O)[nH]c(SCC(=O)OCc2ccccc2)c1C#N	100.5	103.9	1.11	-2.3	17.2	-2.5	·	·	·
O=C(CCl)N(c1ccccc1)c1ccccc1	65.6	76.5	0.15	31.4	-44.8	36.3*	36.1*	24.2*	24.2
O=C(/C=C/c1cn(-c2ccccc2)nc1-c1cccnc1)N1CCCC1	33.7	83.2	0.69	26.3	-19.3	70.9*	55.2*	36.6*	33.2*
